According to publication PMC6299426 (Theranostics, 2018):
Where two headings read alike, the source gives them in different places. Marks after values point to notes of the source that are not given here.

Legend:
[1] = system: reserpine-induced acute depression model mice; assay: Tail suspension test in reserpine-induced acute depression model; assay type: in vivo, ICR mice; details: model group 140.6 ± 13.6 s
[2] = system: reserpine-induced acute depression model mice; assay: Degree of ptosis in reserpine-induced acute depression model; assay type: in vivo, ICR mice; details: 7 days, 1 h after reserpine, scale 0-4, model 2.7
[3] = system: reserpine-induced acute depression model mice; assay: Body temperature in reserpine-induced acute depression model; assay type: in vivo, ICR mice; details: 7 days, 4 h after reserpine, model 34.55±0.25
[4] = system: reserpine-induced acute depression model mice; assay: Out-circle rate in reserpine-induced acute depression model; assay type: in vivo, ICR mice; details: 7 days, in 15 s, model 20.0
[5] = system: D-amino acid oxidase (DAAO); assay: D-serine oxidation by pure DAAO in vitro; assay type: biochemical; details: 89 μM, 15 min at 37 °C; control 13%
[6] = system: carboxylesterase of the gut microbiota; assay type: biochemical, SD rats; details: without inhibitor 100%
In short: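 Carboxylesterase inhibitor BNPP (0.3, 0.9 or 3 mM) was added together with test compound (final 1 mg/mL) to pre-incubated pooled SD rat colon-content cultures. Incubation was anaerobic (N2) at 37 °C. Conversion was followed by C18 LC/MSn-IT-TOF.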

[7] = system: chronic stress-induced depression model rats; assay: Sugar preference test in chronic stress-induced depression model; assay type: in vivo, SD rats; details: 14 mg/kg orally, 14 days
In short: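 SD rats were exposed to multiple alternating stressors for 8 weeks; there were 6 groups of 10, including an unstressed control. Treatment lasted 14 days, and PGF rats stayed on antibiotics throughout. Sugar preference was tested on days 0 and 14. Data are mean ± standard deviation, analysed by two-way ANOVA and t-test.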

[8] = Identification of albiflorin metabolites in vivo; design: species or system ICR mice; details: after albiflorin administration
In short: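 Fecal metabolites were profiled by LC/MSn-IT-TOF. Feces were extracted with methanol (1/10, g/mL) by ultrasound for 30 min and centrifuged 10 min at 21100 ×g; 20 μL of supernatant was injected. Separation used a C18 column (250 × 4.6 mm, 5 μm) with a water/0.5% formic acid–methanol gradient at 0.8 mL/min over 45 min. Brain was sampled 2 h after oral dosing at 14 mg/kg, with analytes quantified by HPLC-MS/MS.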

[9] = biological target: D-amino acid oxidase (DAAO) (Mus musculus, UniProt P18894); assay: DAAO activity in mouse brain homogenate; assay type: biochemical, ICR mice; details: 5 and 10 μg/mL, 30 min at 37 °C
In short: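 Brains from ten ICR mice, killed by cervical dislocation, were rinsed in saline, blotted, weighed and homogenized in 2 volumes (v/w) saline. Test compounds at final 5 or 10 μg/mL were added and incubated 30 min at 37 °C. DAAO activity was measured by ELISA kit.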

Chain of D-amino acid oxidase (DAAO) (Mus musculus, UniProt P18894) (P18894 whole entry): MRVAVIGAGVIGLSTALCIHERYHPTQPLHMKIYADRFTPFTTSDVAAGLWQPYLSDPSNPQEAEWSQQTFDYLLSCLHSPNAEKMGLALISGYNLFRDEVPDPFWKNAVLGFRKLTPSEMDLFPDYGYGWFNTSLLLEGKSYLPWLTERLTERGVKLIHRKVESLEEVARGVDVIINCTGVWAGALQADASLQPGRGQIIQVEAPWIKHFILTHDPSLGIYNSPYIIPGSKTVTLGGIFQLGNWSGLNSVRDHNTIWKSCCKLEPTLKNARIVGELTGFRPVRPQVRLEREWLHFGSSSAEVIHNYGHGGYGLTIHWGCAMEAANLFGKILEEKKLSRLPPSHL

Compound: CNCCC(Oc1ccc(C(F)(F)F)cc1)c1ccccc1 (stereo not shown) [fluoxetine, reference compound]
- Immobility time in tail suspension test ([1]; 10 mg/kg for 7 days): 76.0 ± 17.8 s
- Mean score of ptosis ([2]; 10 mg/kg): 1.4 ^*
- Body temperature ([3]; 10 mg/kg): 35.31±0.26 ºC
- Rate of out-circle ([4]; 10 mg/kg): 60.0%

Compound: Cc1cc(C(=O)O)n[nH]1 [AS057278, reference compound]
- D-serine in DAAO system (%) [5]: 38%

Compound: O=[N+]([O-])c1ccc(OP(=O)(O)Oc2ccc([N+](=O)[O-])cc2)cc1 [BNPP, bis-p-nitrophenyl phosphate]
- Albiflorin conversion rate in presence of inhibitor ([6]; BNPP 0.3 mM): 82.7%
- Albiflorin conversion rate in presence of inhibitor ([6]; BNPP 0.9 mM): 51.5%
- Albiflorin conversion rate in presence of inhibitor ([6]; BNPP 3 mM): 11.3%

Compound: O=C(O)c1ccccc1 [benzoic acid, Benzoic acid]
- Immobility time in tail suspension test ([1]; 14 mg/kg for 7 days): 99.5 ± 10.1 s
- Sugar preference values vs depression group [7]: significantly higher
- Where the metabolite was detected in mice [8]: detected in plasma, feces and brain
- Mean score of ptosis ([2]; 14 mg/kg): 1.7 ^*
- D-serine in DAAO system (%) [5]: 32%
- Body temperature ([3]; 14 mg/kg): 35.23±0.40 ºC
- Activity of DAAO in brain homogenate [9]: significantly inhibit
- Rate of out-circle ([4]; 14 mg/kg): 70.0 ^* %

Compound: glucuronic acid-conjugated albiflorin [M3]
- Where the metabolite was detected in mice [8]: only detected in the feces

Compound: dihydroxylalbiflorin [M2]
- Where the metabolite was detected in mice [8]: only detected in the feces

Compound: hydroxylalbiflorin [M1]
- Where the metabolite was detected in mice [8]: only detected in the feces
